Source: ChEMBL document CHEMBL1914443, “Inhibition of c-Kit, VEGFR-2 (KDR), and ABCG2 by analogues of OSI-930” (Bioorg Med Chem Lett, 2011)

Assays:
[1] = molecular target: Receptor-type tyrosine-protein kinase FLT3 (Homo sapiens) (UniProt P36888); assay: Inhibition of Flt3 using Tyr 02 peptide as substrate at 1 uM after 60 mins by Z'-LYTE assay
[2] = molecular target: Platelet-derived growth factor receptor beta (Homo sapiens) (UniProt P09619); assay: Inhibition of PDGFRbeta using Tyr 04 peptide as substrate at 1 uM after 60 mins by Z'-LYTE assay
[3] = molecular target: T1, Vascular endothelial growth factor receptor 2 (Homo sapiens, UniProt P35968); assay: Inhibition of KDR using Tyr 01 peptide as substrate at 10 uM after 60 mins by Z'-LYTE assay
T1 sequence (P35968 whole entry): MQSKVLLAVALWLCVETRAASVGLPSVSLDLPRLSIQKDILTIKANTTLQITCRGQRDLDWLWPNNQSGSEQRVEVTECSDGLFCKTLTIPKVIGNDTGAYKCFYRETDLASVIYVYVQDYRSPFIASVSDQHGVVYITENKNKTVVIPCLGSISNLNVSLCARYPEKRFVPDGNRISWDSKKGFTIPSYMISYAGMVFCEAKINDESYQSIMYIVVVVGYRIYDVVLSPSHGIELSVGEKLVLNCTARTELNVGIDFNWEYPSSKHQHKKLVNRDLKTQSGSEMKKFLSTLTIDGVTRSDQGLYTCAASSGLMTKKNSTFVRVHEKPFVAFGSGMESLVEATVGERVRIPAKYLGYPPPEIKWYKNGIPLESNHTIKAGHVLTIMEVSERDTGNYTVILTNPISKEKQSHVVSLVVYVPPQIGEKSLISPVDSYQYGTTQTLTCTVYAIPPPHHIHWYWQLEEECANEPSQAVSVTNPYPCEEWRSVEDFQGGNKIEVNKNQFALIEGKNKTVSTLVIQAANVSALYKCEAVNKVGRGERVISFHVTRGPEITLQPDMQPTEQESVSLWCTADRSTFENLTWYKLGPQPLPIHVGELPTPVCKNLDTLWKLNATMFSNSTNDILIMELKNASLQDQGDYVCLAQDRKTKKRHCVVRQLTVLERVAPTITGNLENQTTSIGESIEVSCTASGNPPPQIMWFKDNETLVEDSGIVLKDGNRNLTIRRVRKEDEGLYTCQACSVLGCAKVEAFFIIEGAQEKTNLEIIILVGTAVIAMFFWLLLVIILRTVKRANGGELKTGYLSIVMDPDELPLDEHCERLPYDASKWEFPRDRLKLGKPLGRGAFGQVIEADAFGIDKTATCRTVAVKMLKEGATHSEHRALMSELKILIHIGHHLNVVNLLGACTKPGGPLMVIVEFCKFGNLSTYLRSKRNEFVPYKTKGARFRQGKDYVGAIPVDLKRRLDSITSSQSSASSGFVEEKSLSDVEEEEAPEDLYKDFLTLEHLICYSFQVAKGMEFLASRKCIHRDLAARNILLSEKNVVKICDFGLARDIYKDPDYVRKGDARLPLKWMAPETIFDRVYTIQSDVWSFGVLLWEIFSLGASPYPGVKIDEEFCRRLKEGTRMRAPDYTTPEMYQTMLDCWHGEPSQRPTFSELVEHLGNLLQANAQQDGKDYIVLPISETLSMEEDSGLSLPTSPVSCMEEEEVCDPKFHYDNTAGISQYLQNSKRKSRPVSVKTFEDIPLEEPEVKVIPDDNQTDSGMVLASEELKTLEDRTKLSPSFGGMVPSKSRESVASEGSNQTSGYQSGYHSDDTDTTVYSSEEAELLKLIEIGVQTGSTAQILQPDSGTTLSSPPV

[4] = molecular target: Platelet-derived growth factor receptor alpha (Homo sapiens) (UniProt P16234); assay: Inhibition of PDGFRalpha using Tyr 04 peptide as substrate at 10 uM after 60 mins by Z'-LYTE assay
Sequence of Platelet-derived growth factor receptor alpha (Homo sapiens) (P16234 whole entry): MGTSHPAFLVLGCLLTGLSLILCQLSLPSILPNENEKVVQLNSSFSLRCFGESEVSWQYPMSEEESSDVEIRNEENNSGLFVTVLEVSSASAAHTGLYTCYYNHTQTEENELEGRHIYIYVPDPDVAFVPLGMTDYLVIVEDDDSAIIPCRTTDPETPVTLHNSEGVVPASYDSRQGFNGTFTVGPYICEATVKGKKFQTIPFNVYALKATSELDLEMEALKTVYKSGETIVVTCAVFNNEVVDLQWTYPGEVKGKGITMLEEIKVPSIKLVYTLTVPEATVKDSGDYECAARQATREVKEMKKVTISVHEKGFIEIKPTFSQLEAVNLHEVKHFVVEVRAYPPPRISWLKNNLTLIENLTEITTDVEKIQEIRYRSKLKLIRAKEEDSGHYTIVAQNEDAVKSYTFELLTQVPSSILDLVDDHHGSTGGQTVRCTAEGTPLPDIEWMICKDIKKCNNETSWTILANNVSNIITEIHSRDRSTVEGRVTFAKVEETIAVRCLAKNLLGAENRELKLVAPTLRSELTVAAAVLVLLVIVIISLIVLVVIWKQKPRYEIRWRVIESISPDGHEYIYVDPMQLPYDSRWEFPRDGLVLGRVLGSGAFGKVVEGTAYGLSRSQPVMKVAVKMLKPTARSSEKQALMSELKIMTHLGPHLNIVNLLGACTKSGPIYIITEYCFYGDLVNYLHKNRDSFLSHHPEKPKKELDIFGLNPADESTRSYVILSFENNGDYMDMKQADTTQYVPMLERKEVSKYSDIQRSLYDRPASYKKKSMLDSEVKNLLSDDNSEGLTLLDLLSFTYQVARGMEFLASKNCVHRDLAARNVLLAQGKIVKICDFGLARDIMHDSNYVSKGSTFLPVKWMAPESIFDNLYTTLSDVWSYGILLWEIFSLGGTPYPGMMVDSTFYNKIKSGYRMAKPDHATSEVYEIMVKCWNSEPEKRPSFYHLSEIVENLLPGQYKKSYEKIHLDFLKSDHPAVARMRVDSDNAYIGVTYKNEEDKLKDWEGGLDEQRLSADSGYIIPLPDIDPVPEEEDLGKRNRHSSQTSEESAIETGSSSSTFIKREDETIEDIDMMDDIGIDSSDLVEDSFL

[5] = molecular target: Angiopoietin-1 receptor (Homo sapiens) (UniProt Q02763); assay: Inhibition of Tie-2 using Tyr 05 peptide as substrate at 10 uM after 60 mins by Z'-LYTE assay
[6] = molecular target: Vascular endothelial growth factor receptor 1 (Homo sapiens) (UniProt P17948); assay: Inhibition of VEGFR1 using Tyr 04 peptide as substrate at 1 uM after 60 mins by Z'-LYTE assay
Sequence of Vascular endothelial growth factor receptor 1 (Homo sapiens) (P17948 whole entry): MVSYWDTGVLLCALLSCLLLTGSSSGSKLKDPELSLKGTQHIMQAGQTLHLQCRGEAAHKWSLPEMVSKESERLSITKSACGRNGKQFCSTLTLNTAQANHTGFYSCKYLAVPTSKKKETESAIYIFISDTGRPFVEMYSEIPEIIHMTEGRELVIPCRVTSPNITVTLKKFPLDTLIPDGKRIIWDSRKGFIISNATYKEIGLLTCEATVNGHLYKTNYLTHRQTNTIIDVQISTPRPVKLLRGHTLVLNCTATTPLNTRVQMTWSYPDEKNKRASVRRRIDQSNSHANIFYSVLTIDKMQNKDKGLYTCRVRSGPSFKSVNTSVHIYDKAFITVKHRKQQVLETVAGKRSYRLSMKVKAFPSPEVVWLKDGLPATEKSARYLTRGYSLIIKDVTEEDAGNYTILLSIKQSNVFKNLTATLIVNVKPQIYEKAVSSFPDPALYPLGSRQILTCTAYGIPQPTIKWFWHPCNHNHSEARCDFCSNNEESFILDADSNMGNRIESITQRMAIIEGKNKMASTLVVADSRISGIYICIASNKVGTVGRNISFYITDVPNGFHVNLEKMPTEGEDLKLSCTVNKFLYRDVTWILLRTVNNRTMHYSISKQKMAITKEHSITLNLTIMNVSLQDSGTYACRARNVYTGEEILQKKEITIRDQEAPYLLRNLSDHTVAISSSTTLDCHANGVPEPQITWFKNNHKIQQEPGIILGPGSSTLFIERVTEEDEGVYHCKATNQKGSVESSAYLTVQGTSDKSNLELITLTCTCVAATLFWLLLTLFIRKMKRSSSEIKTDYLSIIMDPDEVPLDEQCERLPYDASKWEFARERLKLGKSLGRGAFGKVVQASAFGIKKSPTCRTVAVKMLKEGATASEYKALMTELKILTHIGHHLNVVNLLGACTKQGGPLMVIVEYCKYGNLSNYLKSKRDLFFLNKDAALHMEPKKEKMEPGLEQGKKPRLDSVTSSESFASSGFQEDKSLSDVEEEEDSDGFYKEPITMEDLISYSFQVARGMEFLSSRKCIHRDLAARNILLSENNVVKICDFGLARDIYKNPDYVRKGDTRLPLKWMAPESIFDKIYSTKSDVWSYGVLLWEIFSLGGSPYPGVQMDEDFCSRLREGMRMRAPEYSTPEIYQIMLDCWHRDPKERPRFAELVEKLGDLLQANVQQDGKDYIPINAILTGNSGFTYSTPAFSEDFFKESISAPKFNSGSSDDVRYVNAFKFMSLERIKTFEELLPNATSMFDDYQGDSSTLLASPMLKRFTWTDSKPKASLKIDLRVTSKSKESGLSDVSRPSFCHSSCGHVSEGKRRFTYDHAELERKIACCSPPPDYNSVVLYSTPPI

[7] = molecular target: Angiopoietin-1 receptor (Homo sapiens) (UniProt Q02763); assay: Inhibition of Tie-2 using Tyr 05 peptide as substrate at 1 uM after 60 mins by Z'-LYTE assay
[8] = molecular target: Platelet-derived growth factor receptor alpha (Homo sapiens) (UniProt P16234); assay: Inhibition of PDGFRalpha using Tyr 04 peptide as substrate at 1 uM after 60 mins by Z'-LYTE assay
[9] = molecular target: Vascular endothelial growth factor receptor 1 (Homo sapiens) (UniProt P17948); assay: Inhibition of VEGFR1 using Tyr 04 peptide as substrate at 10 uM after 60 mins by Z'-LYTE assay
[10] = molecular target: Receptor-type tyrosine-protein kinase FLT3 (Homo sapiens) (UniProt P36888); assay: Inhibition of Flt3 using Tyr 02 peptide as substrate at 10 uM after 60 mins by Z'-LYTE assay
[11] = molecular target: T1, Vascular endothelial growth factor receptor 2; assay: Inhibition of KDR using Tyr 01 peptide as substrate at 1 uM after 60 mins by Z'-LYTE assay
[12] = molecular target: Vascular endothelial growth factor receptor 3 (Homo sapiens) (UniProt P35916); assay: Inhibition of VEGFR3 using Tyr 04 peptide as substrate at 1 uM after 60 mins by Z'-LYTE assay
[13] = molecular target: T2, Mast/stem cell growth factor receptor Kit (Homo sapiens, UniProt P10721); assay: Inhibition of c-Kit using Tyr 06 peptide as substrate at 1 uM after 60 mins by Z'-LYTE assay
T2 sequence (P10721 whole entry): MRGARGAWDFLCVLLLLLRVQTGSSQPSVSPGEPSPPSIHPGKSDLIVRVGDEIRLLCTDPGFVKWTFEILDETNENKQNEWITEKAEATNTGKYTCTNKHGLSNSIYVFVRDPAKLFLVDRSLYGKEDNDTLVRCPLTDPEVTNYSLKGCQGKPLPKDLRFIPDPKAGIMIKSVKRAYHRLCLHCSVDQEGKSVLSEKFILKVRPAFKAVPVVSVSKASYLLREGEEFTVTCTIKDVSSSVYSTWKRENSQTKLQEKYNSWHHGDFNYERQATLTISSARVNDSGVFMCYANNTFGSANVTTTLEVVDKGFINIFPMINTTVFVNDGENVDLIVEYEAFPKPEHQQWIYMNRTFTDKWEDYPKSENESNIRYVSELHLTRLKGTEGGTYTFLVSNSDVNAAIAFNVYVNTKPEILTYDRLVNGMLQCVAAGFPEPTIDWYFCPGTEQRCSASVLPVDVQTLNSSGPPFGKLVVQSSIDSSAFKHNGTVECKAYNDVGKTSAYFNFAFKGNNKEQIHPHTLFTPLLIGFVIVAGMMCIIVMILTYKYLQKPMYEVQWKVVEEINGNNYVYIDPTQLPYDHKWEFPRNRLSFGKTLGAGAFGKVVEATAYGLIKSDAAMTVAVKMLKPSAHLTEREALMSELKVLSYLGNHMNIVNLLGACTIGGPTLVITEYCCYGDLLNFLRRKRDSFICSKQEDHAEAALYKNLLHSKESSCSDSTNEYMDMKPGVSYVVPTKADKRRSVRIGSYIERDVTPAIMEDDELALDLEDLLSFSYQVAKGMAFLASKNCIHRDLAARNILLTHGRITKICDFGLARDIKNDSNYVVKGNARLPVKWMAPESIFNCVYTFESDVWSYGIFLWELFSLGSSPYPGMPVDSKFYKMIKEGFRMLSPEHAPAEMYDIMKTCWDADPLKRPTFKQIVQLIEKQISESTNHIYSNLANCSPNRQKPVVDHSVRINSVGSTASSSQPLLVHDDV

[14] = molecular target: Vascular endothelial growth factor receptor 3 (Homo sapiens) (UniProt P35916); assay: Inhibition of VEGFR3 using Tyr 04 peptide as substrate at 10 uM after 60 mins by Z'-LYTE assay
[15] = molecular target: T2, Mast/stem cell growth factor receptor Kit; assay: Inhibition of c-Kit using Tyr 06 peptide as substrate at 10 uM after 60 mins by Z'-LYTE assay
[16] = molecular target: Platelet-derived growth factor receptor beta (Homo sapiens) (UniProt P09619); assay: Inhibition of PDGFRbeta using Tyr 04 peptide as substrate at 10 uM after 60 mins by Z'-LYTE assay
[17] = molecular target: T3, ABCG2 (Homo sapiens, UniProt Q9UNQ0); assay: Inhibition of ATP-dependent ABCG2 pump assessed as ratio of compound IC50 for HEK/ABCG2-482-R2 cells to IC50 for HEK293/pcDNA3.1 cells after 72 hrs by MTT assay; conditions: HEK/ABCG2-482-R2 cells versus HEK293/pcDNA3.1 cells, read-out: Ratio IC50
T3 sequence (Q9UNQ0 whole entry): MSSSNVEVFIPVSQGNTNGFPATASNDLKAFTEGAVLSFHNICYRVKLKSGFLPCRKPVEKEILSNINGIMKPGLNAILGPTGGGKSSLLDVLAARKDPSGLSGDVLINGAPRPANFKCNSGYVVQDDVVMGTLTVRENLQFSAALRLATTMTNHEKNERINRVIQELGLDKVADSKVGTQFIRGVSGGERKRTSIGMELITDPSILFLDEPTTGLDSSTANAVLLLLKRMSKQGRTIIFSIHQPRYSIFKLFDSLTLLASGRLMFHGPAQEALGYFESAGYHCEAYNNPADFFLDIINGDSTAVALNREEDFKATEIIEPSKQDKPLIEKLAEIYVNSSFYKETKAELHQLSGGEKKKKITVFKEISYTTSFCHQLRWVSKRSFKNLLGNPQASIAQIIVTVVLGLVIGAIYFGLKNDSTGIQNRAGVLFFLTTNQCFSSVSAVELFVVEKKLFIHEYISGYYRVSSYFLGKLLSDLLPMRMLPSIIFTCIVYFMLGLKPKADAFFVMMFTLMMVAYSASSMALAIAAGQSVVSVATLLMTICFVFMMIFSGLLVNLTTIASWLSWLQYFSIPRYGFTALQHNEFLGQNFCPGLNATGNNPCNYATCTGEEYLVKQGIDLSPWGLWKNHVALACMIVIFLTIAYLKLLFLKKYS
Method in brief: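 Fold-resistance was calculated as mitoxantrone IC50 in HEK/ABCG2-482-R2 (wild-type ABCG2-transfected) cells divided by mitoxantrone IC50 in HEK293/pcDNA3 parental cells, with or without analogue at 10 μM. FTC at 2.5 μM served as the reference. Cell survival was measured by MTT. Results are means ± SD of at least three independent experiments, each run in triplicate.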

Row | inhibition [1] | inhibition [2] | inhibition [3] | inhibition [4] | inhibition [5] | inhibition [6] | inhibition [7] | inhibition [8] | inhibition [9] | inhibition [10] | inhibition [11] | inhibition [12] | inhibition [13] | inhibition [14] | inhibition [15] | inhibition [16] | Structure (SMILES) | selectivity ratio at 72 h [17]
1 | < 40% | < 40% | < 40% | < 40% | < 40% | < 40% | < 40% | < 40% | < 40% | < 40% | < 40% | < 40% | < 40% | < 40% | < 40% | < 40% | O=C(Nc1ccc(OC(F)(F)F)cc1)c1sccc1NCc1ccccc1N=C=S | –
2 | – | – | – | – | – | – | – | – | – | – | – | – | – | – | – | – | O=C1c2c(O)ccc(O)c2C(=O)c2c(NCCNCCO)ccc(NCCNCCO)c21 [MITOXANTRONE] | 15.3
3 | < 40% | < 40% | < 40% | < 40% | < 40% | < 40% | < 40% | < 40% | < 40% | < 40% | < 40% | < 40% | < 40% | < 40% | < 40% | < 40% | CC(=O)Nc1ccccc1CNc1ccsc1C(=O)Nc1ccc(OC(F)(F)F)cc1 | –
4 | < 40% | < 40% | < 40% | < 40% | < 40% | < 40% | < 40% | < 40% | < 40% | < 40% | < 40% | < 40% | < 40% | < 40% | < 40% | < 40% | O=C(Nc1ccc(OC(F)(F)F)cc1)c1sccc1NCc1cccc(N=C=S)c1 | –
5 | – | – | 88% | – | – | – | – | – | – | 41% | 50% | – | 57% | 41% | 91% | 47% | Nc1cnccc1CNc1ccsc1C(=O)Nc1ccc(OC(F)(F)F)cc1 | –
6 | < 40% | < 40% | < 40% | < 40% | < 40% | < 40% | < 40% | < 40% | < 40% | < 40% | < 40% | < 40% | < 40% | < 40% | < 40% | < 40% | O=C(Nc1ccc(OC(F)(F)F)cc1)c1sccc1NCc1ccc([N+](=O)[O-])cc1 | –
7 | < 40% | < 40% | < 40% | < 40% | < 40% | < 40% | < 40% | < 40% | < 40% | < 40% | < 40% | < 40% | < 40% | < 40% | < 40% | < 40% | O=C(Nc1ccc(OC(F)(F)F)cc1)c1sccc1NCc1ccc(N=C=S)cc1 | –
8 | < 40% | < 40% | < 40% | < 40% | < 40% | < 40% | < 40% | < 40% | < 40% | < 40% | < 40% | < 40% | < 40% | < 40% | < 40% | < 40% | CC(=O)Nc1ccc(CNc2ccsc2C(=O)Nc2ccc(OC(F)(F)F)cc2)cc1 | –
9 | < 40% | < 40% | < 40% | < 40% | < 40% | < 40% | < 40% | < 40% | < 40% | < 40% | < 40% | < 40% | < 40% | < 40% | < 40% | < 40% | Nc1cccc(CNc2ccsc2C(=O)Nc2ccc(OC(F)(F)F)cc2)c1 | –
10 | – | – | 54% | – | – | – | – | – | – | – | < 40% | – | < 40% | – | 68% | 44% | O=C(Nc1ccc(OC(F)(F)F)cc1)c1sccc1NCc1ccc(O)cc1 | –
11 | < 40% | < 40% | < 40% | < 40% | < 40% | < 40% | < 40% | < 40% | < 40% | < 40% | < 40% | < 40% | < 40% | < 40% | < 40% | < 40% | Nc1ccc(CNc2ccsc2C(=O)Nc2ccc(OC(F)(F)F)cc2)cc1 | –
12 | – | – | < 40% | – | – | – | – | – | – | – | < 40% | – | < 40% | – | 58% | – | CC(=O)Nc1cccc(CNc2ccsc2C(=O)Nc2ccc(OC(F)(F)F)cc2)c1 | –
13 | < 40% | < 40% | < 40% | < 40% | < 40% | < 40% | < 40% | < 40% | < 40% | < 40% | < 40% | < 40% | < 40% | < 40% | < 40% | < 40% | Nc1ccccc1CNc1ccsc1C(=O)Nc1ccc(OC(F)(F)F)cc1 | –
14 | < 40% | < 40% | < 40% | < 40% | < 40% | < 40% | < 40% | < 40% | < 40% | < 40% | < 40% | < 40% | < 40% | < 40% | < 40% | < 40% | O=C(Nc1ccc(OC(F)(F)F)cc1)c1sccc1NCc1cccc([N+](=O)[O-])c1 | –
15 | – | – | < 40% | – | – | – | – | – | – | – | < 40% | – | < 40% | – | 80% | – | O=C(Nc1ccc(OC(F)(F)F)cc1)c1sccc1NCc1ccncc1[N+](=O)[O-] | –
16 | – | – | 101% | – | – | – | – | – | – | – | 101% | – | 81% | – | 102% | – | CC(=O)Nc1cc(CNc2ccsc2C(=O)Nc2ccc(OC(F)(F)F)cc2)ccn1 | –
17 | – | – | < 40% | – | – | – | – | – | – | – | < 40% | – | < 40% | – | 41% | – | O=C(CBr)Nc1cccc(CN2C(=O)CN(c3ccc(OC(F)(F)F)cc3)C(=O)c3sccc32)c1 | –
18 | < 40% | < 40% | < 40% | < 40% | < 40% | < 40% | < 40% | < 40% | < 40% | < 40% | < 40% | < 40% | < 40% | < 40% | < 40% | < 40% | O=C(Nc1ccc(OC(F)(F)F)cc1)c1sccc1NCc1ccccc1[N+](=O)[O-] | –
